Experimental data published in ChEMBL document CHEMBL1177802, “Novel semicarbazones based 2,5-disubstituted-1,3,4-oxadiazoles: one more step towards establishing four binding site pharmacophoric model hypothesis for anticonvulsant activity” (Bioorg Med Chem Lett, 2010).
Active and inactive are the calls of the source.

Key:
Mus musculus [1] = assay: Anticonvulsant activity against maximal electroshock-induced seizures in Swiss albino mouse at 300 mg/kg, ip after 4 hrs; format: functional, organism-based; parameters: dose 300 mg/kg
Procedure, shortened: (§1)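 Mice; compounds given ip at 30, 100 and 300 mg/kg and tested in the maximal electroshock seizure model at 0.5 and 4.0 h after dosing. Read-out is the minimal dose giving protection in half or more of the animals. Absence of activity is judged at the 300 mg/kg maximum.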

Mus musculus [2] = assay: Anticonvulsant activity against subcutaneous pentylenetetrazole-induced seizures in Swiss albino mouse at 300 mg/kg, ip after 4 hrs; format: functional, organism-based; parameters: dose 300 mg/kg
Procedure, shortened: (§2)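 Mice; subcutaneous pentylenetetrazole seizure screen after ip dosing at 30, 100 and 300 mg/kg, read 0.5 and 4.0 h post-dose. Scored as the lowest dose protecting at least half of the animals. Absence of activity is judged at the 300 mg/kg maximum.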

Rattus norvegicus [3] = assay: Anticonvulsant activity against subcutaneous strychnine-induced seizures in ip dosed Wistar rat assessed as minimum effective dose after 4 hrs; format: functional; details: read-out: MED
Procedure, shortened: (§3)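 Rats; subcutaneous strychnine-induced seizure model with compounds given intraperitoneally at 30, 100 and 300 mg/kg. Activity is checked at 0.5 h and 4.0 h and recorded as the minimal dose active in at least half of the animals. Absence of activity is judged at the 300 mg/kg maximum.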

Mus musculus [4] = assay: Anticonvulsant activity against subcutaneous pentylenetetrazole-induced seizures in Swiss albino mouse at 300 mg/kg, ip after 0.5 hrs; format: functional, organism-based; parameters: dose 300 mg/kg; procedure, shortened: as §2
Mus musculus [5] = assay: Anticonvulsant activity against maximal electroshock-induced seizures in ip dosed Swiss albino mouse assessed as minimum effective dose after 0.5 hrs; format: functional; details: read-out: MED; procedure, shortened: as §1
Rattus norvegicus [6] = assay: Anticonvulsant activity against subcutaneous strychnine-induced seizures in Wistar rat at 300 mg/kg, ip after 0.5 hrs; format: functional, organism-based; parameters: dose 300 mg/kg; procedure, shortened: as §3
Mus musculus [7] = assay: Neurotoxicity in Swiss albino mouse at 300 mg/kg, ip after 0.5 hrs; format: toxicity, organism-based; parameters: dose 300 mg/kg, route intraperitoneal; details: in vivo
Procedure, shortened: (§4)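 Acute neurotoxicity by rotorod test in mice given 30, 100 and 300 mg/kg ip, assessed 0.5 and 4.0 h after dosing. Reported as the minimal dose producing the effect in half or more of the animals. Absence of activity is judged at the 300 mg/kg maximum.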

Mus musculus [8] = assay: Neurotoxicity in ip dosed Swiss albino mouse assessed as minimum dose required to cause toxicity after 4 hrs; format: organism-based; details: in vivo; procedure, shortened: as §4
Mus musculus [9] = assay: Anticonvulsant activity against maximal electroshock-induced seizures in ip dosed Swiss albino mouse assessed as minimum effective dose after 4 hrs; format: functional; details: read-out: MED; procedure, shortened: as §1
Mus musculus [10] = assay: Anticonvulsant activity against maximal electroshock-induced seizures in Swiss albino mouse at 300 mg/kg, ip after 0.5 hrs; format: functional, organism-based; parameters: dose 300 mg/kg; procedure, shortened: as §1
Rattus norvegicus [11] = assay: Anticonvulsant activity against subcutaneous strychnine-induced seizures in Wistar rat at 300 mg/kg, ip after 4 hrs; format: functional, organism-based; parameters: dose 300 mg/kg; procedure, shortened: as §3
Mus musculus [12] = assay: Neurotoxicity in ip dosed Swiss albino mouse assessed as minimum dose required to cause toxicity after 0.5 hrs; format: organism-based; details: in vivo; procedure, shortened: as §4
Mus musculus [13] = assay: Neurotoxicity in Swiss albino mouse at 300 mg/kg, ip after 4 hrs; format: toxicity, organism-based; parameters: dose 300 mg/kg, route intraperitoneal; details: in vivo; procedure, shortened: as §4
Mus musculus [14] = assay: Anticonvulsant activity against subcutaneous pentylenetetrazole-induced seizures in ip dosed Swiss albino mouse assessed as minimum effective dose after 4 hrs; format: functional; details: read-out: MED; procedure, shortened: as §2
Mus musculus [15] = assay: Anticonvulsant activity against subcutaneous pentylenetetrazole-induced seizures in ip dosed Swiss albino mouse assessed as minimum effective dose after 0.5 hrs; format: functional; details: read-out: MED; procedure, shortened: as §2
Rattus norvegicus [16] = assay: Anticonvulsant activity against subcutaneous strychnine-induced seizures in ip dosed Wistar rat assessed as minimum effective dose after 0.5 hrs; format: functional; details: read-out: MED
Procedure, shortened: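 Rats given 30, 100 or 300 mg/kg ip and challenged with subcutaneous strychnine. Protection was read at 0.5 and 4.0 h after dosing. The value is the minimal dose that gave activity in half or more of the animals; no activity at 300 mg/kg was the highest-dose cut-off.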

| SMILES | MED (Mus musculus [1]) | MED (Mus musculus [2]) | minimal effective dose (Rattus norvegicus [3]) | MED (Mus musculus [4]) | minimal effective dose (Mus musculus [5]) | MED (Rattus norvegicus [6]) | Activity (Mus musculus [7]) | Activity (Mus musculus [8]) | minimal effective dose (Mus musculus [9]) | MED (Mus musculus [10]) | MED (Rattus norvegicus [11]) | Activity (Mus musculus [12]) | Activity (Mus musculus [13]) | minimal effective dose (Mus musculus [14]) | minimal effective dose (Mus musculus [15]) | minimal effective dose (Rattus norvegicus [16]) |
| --- | --- | --- | --- | --- | --- | --- | --- | --- | --- | --- | --- | --- | --- | --- | --- | --- |
| O=C(N/N=C\c1ccc([N+](=O)[O-])cc1)Nc1nnc(COc2ccc3ccccc3c2)o1 | inactive | inactive | 300 mg/kg | inactive | 300 mg/kg | inactive | Non-toxic | 300 mg/kg | – | – | – | – | – | – | – | – |
| O=C(N/N=C\c1ccccc1)Nc1nnc(COc2ccc3ccccc3c2)o1 | – | inactive | – | inactive | – | inactive | Non-toxic | 300 mg/kg | 300 mg/kg | inactive | inactive | – | – | – | – | – |
| O=C(N/N=C\c1ccc(Cl)cc1)Nc1nnc(COc2ccc3ccccc3c2)o1 | inactive | inactive | – | inactive | – | inactive | – | – | – | inactive | inactive | 300 mg/kg | Non-toxic | – | – | – |
| CN(C)c1ccc(/C=N\NC(=O)Nc2nnc(COc3ccc4ccccc4c3)o2)cc1 | – | inactive | – | inactive | 100 mg/kg | inactive | Non-toxic | 300 mg/kg | 300 mg/kg | – | inactive | – | – | – | – | – |
| COc1ccc(/C=N\NC(=O)Nc2nnc(COc3ccc4ccccc4c3)o2)cc1 | inactive | – | – | inactive | – | inactive | Non-toxic | – | – | inactive | inactive | – | Non-toxic | 300 mg/kg | – | – |
| C/C(=N/NC(=O)Nc1nnc(COc2ccc3ccccc3c2)o1)c1ccc(N)cc1 | – | – | 300 mg/kg | inactive | – | inactive | Non-toxic | – | 300 mg/kg | inactive | – | – | Non-toxic | 300 mg/kg | – | – |
| Cc1ccc(/C=N\NC(=O)Nc2nnc(COc3ccc4ccccc4c3)o2)cc1 | – | inactive | – | inactive | – | inactive | Non-toxic | – | 300 mg/kg | inactive | inactive | – | Non-toxic | – | – | – |
| O=C(N/N=C\c1cccc(O)c1)Nc1nnc(COc2ccc3ccccc3c2)o1 | – | – | – | inactive | – | inactive | Non-toxic | 300 mg/kg | 300 mg/kg | inactive | inactive | – | – | 300 mg/kg | – | – |
| C/C(=N/NC(=O)Nc1nnc(COc2ccc3ccccc3c2)o1)c1ccc(Cl)cc1 | inactive | – | – | inactive | – | inactive | Non-toxic | – | – | inactive | inactive | – | Non-toxic | 300 mg/kg | – | – |
| COc1ccc(/C(=N\NC(=O)Nc2nnc(COc3ccc4ccccc4c3)o2)c2ccccc2)cc1 | – | inactive | – | inactive | – | inactive | Non-toxic | 300 mg/kg | 300 mg/kg | inactive | inactive | – | – | – | – | – |
| COc1cc(/C=N\NC(=O)Nc2nnc(COc3ccc4ccccc4c3)o2)ccc1O | inactive | inactive | 300 mg/kg | inactive | – | inactive | – | – | – | inactive | – | 300 mg/kg | Non-toxic | – | – | – |
| O=C1NC(=O)C(c2ccccc2)(c2ccccc2)N1 [PHENYTOIN] | – | inactive | 100 mg/kg | inactive | 30 mg/kg | inactive | – | 100 mg/kg | 30 mg/kg | – | – | 100 mg/kg | – | – | – | – |
| NC(=O)N1c2ccccc2C=Cc2ccccc21 [CARBAMAZEPINE] | – | – | – | – | 30 mg/kg | inactive | – | 300 mg/kg | 100 mg/kg | – | inactive | 100 mg/kg | – | 300 mg/kg | 100 mg/kg | – |
| CCCC(CCC)C(=O)[O-].[Na+] [VALPROATE SODIUM] | inactive | inactive | – | – | 300 mg/kg | – | Non-toxic | – | – | – | inactive | – | Non-toxic | – | 300 mg/kg | 300 mg/kg |
| C/C(=N/NC(=O)Nc1nnc(COc2ccc3ccccc3c2)o1)c1ccc(C)cc1 | inactive | inactive | – | – | – | inactive | – | – | – | inactive | inactive | 300 mg/kg | Non-toxic | – | 300 mg/kg | – |
| CCC1(C)CC(=O)NC1=O (centres undefined) [ETHOSUXIMIDE] | inactive | – | – | – | – | – | Non-toxic | – | – | inactive | inactive | – | Non-toxic | 300 mg/kg | 100 mg/kg | 300 mg/kg |
| C/C(=N/NC(=O)Nc1nnc(COc2ccc3ccccc3c2)o1)c1ccc(O)cc1 | – | inactive | – | inactive | 100 mg/kg | inactive | Non-toxic | 300 mg/kg | 300 mg/kg | – | inactive | – | – | – | – | – |
| O=C(NN=C(c1ccccc1)c1ccccc1)Nc1nnc(COc2ccc3ccccc3c2)o1 | – | inactive | – | inactive | – | inactive | – | – | 300 mg/kg | inactive | inactive | 300 mg/kg | Non-toxic | – | – | – |
